Assay results as given in ChEMBL document CHEMBL4368938, “Design, synthesis and biological evaluation of inhibitors of cathepsin K on dedifferentiated chondrocytes” (Bioorg Med Chem, 2019).
Active and inactive are the calls of the source. No cut-off for these calls is given here.

Assays:
[1] = target: Matrix metalloproteinase-9 (Mus musculus) (UniProt P41245); assay: Inhibition of MMP9 in mouse Primary chondrocytes derived after 2 passages at 1 uM after 24 hrs by Coomassie blue staining-based zymography assay; type: cell-based
Method in brief: (§1)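 Gelatin zymography of extracellular medium from primary mouse chondrocytes. Medium collected in pH 7.5 Tris/EGTA/Triton extraction buffer, and equal protein run on 8% SDS gels with 1.2 mg/mL gelatin. Renatured in Tris/20% glycerol (2 × 45 min), then pH 7.4 Tris/NaCl/5 mM CaCl2 buffer. After 30 min, fresh buffer with 0.1% DMSO ± inhibitor for 24 h at 37 °C. Coomassie stained; clear bands scored. Triplicate.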

[2] = target: T1, Cathepsin K (Mus musculus) (UniProt P55097); assay: Inhibition of cathepsin K in mouse Primary chondrocytes derived after 2 passages at 1 uM after 24 hrs by Coomassie blue staining-based zymography assay; type: cell-based
T1 sequence (whole entry): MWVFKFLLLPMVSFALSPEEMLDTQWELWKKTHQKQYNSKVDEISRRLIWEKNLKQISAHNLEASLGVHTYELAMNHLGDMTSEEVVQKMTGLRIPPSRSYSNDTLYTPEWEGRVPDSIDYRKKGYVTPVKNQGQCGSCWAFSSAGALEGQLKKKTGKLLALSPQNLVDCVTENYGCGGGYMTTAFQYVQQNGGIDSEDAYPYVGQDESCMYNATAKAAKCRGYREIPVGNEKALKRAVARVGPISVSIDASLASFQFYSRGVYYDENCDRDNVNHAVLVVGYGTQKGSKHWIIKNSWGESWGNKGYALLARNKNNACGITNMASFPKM
Method in brief: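 Chondrocyte lysates in pH 7.5 extraction buffer. Equal protein resolved on 12% SDS gels containing 2 mg/mL gelatin. Renatured in Tris/glycerol, then developed in pH 6.0 100 mM sodium phosphate with 1 mM EDTA and 2 mM DTT. After 30 min, buffer exchanged for fresh buffer with 0.1% DMSO ± inhibitor for 24 h at 37 °C. Coomassie stain and destain; lysis zones indicate activity.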

[3] = target: 72 kDa type IV collagenase (Mus musculus) (UniProt P33434); assay: Inhibition of MMP2 in mouse Primary chondrocytes derived after 2 passages at 1 uM after 24 hrs by Coomassie blue staining-based zymography assay; type: cell-based; method in brief: as §1
[4] = target: T1, Cathepsin K (Mus musculus); assay: Inhibition of cathepsin K in mouse Primary chondrocytes derived after 2 passages at 0.1 to 1 uM using Z-GPR-4MbetaNA as substrate by fluorescence assay relative to control; type: cell-based
Method in brief: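 Lysates of passaged primary chondrocytes in zymography extraction buffer. Incubated with Z-GPR-4MβNA (1 mg/mL), and released 4MβNA captured with 10 μM 5-nitrosalicylaldehyde. Fluorescence read at ex 488/em 525 nm, at least three reads per condition. Activity taken as (control − sample fluorescence) normalized to Bradford protein. Three independent experiments in triplicate.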

Cathepsin S = Cathepsin S (Homo sapiens, UniProt P25774); assay: Inhibition of recombinant human cathepsin S expressed in Escherichia coli
[5] = Cytotoxicity against mouse Primary chondrocytes assessed as reduction in cell viability at 0.001 to 5 uM after 3 days by MTT assay; details: 72 h
Method in brief: (§2)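 Cells plated at 60000/well (primary chondrocytes from epiphyseal cartilage of 5-6 day-old SWISS mice) or 100 000/well (MG-63, MOVAS cell lines). Grown in DMEM with 10% FBS plus penicillin/streptomycin, with or without inhibitor, for 3 days up to confluence. MTT 0.125 mg/mL final for 4 h, then DMSO solubilization and A570 read. Normalized to 0.1% DMSO control as 100%. Three sample pools, each in triplicate (n = 9).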

Cathepsin K = target: T2, Cathepsin K (Homo sapiens, UniProt P43235); assay: Inhibition of recombinant His-tagged human cathepsin K expressed in Escherichia coli
T2 sequence (P43235 whole entry): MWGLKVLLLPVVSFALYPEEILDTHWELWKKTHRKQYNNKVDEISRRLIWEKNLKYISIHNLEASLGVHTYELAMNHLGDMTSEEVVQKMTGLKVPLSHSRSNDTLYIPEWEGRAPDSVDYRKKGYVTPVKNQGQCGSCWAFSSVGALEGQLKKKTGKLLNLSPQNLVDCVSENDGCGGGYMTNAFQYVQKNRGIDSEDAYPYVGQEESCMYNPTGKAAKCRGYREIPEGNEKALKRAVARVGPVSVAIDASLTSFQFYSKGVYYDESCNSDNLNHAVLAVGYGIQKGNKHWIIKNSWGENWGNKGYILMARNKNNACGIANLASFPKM

MG-63 = assay: Cytotoxicity against human MG63 cells assessed as reduction in cell viability at 0.001 to 5 uM after 3 days by MTT assay; type: cell-based; details: mg-63, 72 h; method in brief: as §2
Procathepsin L = Procathepsin L (Homo sapiens, UniProt P07711); assay: Inhibition of human liver cathepsin L
Mus musculus [6] = species: Mus musculus; assay: Inhibition of aggrecanase in mouse Primary chondrocytes derived after 1 passages assessed as effect on measuring sGAG content at 1 uM by Alcian blue staining-based assay; type: cell-based
Method in brief: (§3)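 Passaged primary chondrocytes cultured ± inhibitor. Washed in PBS, fixed in 4% formaldehyde for 30 min at RT, then stained 30 min with 1% Alcian blue in 0.1 N HCl. Dye extracted with 33% isopropanol in 4.0 mol/L GnCl and A595 measured. Three independent experiments in triplicate.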

Mus musculus [7] = species: Mus musculus; assay: Inhibition of aggrecanase in mouse Primary chondrocytes derived after 0 passages assessed as effect on measuring sGAG content at 1 uM by Alcian blue staining-based assay; type: cell-based
[8] = Cytotoxicity against mouse MOVAS1 cells assessed as reduction in cell viability at 0.001 to 5 uM after 3 days by MTT assay; type: cell-based; details: 72 h; method in brief: as §2
Mus musculus [9] = species: Mus musculus; assay: Inhibition of aggrecanase in mouse Primary chondrocytes derived after 2 passages assessed as effect on measuring sGAG content at 1 uM by Alcian blue staining-based assay; type: cell-based; method in brief: as §3

Sequence of 72 kDa type IV collagenase (Mus musculus) (P33434 whole entry): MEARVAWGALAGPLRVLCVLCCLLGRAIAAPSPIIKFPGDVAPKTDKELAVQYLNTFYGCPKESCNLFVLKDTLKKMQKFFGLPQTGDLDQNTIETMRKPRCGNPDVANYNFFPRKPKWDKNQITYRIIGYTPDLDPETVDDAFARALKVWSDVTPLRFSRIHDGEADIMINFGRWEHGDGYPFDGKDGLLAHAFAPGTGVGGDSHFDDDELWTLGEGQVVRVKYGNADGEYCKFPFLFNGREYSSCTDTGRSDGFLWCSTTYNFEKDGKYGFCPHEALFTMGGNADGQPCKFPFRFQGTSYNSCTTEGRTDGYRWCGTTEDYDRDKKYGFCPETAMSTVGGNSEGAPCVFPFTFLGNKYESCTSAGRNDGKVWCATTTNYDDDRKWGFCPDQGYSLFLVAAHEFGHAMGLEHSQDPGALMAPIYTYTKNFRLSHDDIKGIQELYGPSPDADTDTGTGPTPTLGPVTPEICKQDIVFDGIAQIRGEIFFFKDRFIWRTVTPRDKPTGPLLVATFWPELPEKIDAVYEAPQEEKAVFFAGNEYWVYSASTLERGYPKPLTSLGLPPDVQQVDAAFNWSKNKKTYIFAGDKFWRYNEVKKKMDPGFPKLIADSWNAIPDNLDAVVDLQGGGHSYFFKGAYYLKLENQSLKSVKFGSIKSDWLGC
Sequence of Matrix metalloproteinase-9 (Mus musculus) (P41245 whole entry): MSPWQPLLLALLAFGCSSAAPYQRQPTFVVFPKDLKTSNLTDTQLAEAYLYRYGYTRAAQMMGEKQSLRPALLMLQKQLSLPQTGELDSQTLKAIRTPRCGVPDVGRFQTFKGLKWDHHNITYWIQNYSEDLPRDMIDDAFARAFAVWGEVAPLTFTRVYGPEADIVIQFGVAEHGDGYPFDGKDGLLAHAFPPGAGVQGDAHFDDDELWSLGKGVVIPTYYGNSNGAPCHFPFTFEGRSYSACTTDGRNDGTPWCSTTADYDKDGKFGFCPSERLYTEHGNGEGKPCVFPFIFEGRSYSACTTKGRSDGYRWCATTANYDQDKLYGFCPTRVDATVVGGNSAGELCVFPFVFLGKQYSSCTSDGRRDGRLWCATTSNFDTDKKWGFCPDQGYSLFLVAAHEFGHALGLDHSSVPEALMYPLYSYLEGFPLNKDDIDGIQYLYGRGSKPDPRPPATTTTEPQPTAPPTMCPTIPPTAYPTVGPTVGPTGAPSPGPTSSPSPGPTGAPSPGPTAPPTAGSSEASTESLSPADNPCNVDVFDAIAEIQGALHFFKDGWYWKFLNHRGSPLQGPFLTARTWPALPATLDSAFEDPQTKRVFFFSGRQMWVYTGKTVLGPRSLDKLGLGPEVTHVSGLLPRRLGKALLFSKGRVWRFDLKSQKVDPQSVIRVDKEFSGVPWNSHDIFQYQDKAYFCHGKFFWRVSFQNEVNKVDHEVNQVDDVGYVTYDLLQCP
Sequence of Procathepsin L (P07711 whole entry): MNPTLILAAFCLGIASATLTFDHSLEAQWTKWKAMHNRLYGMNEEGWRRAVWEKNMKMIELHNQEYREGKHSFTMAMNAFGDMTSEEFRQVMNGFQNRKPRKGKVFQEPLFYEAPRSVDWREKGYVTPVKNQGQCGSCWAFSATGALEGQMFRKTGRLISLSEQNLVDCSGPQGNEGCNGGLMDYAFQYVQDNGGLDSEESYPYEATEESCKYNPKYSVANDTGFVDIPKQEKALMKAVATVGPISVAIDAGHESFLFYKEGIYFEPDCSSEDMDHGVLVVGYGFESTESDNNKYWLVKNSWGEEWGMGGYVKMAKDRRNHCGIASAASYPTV
Sequence of Cathepsin S (P25774 whole entry): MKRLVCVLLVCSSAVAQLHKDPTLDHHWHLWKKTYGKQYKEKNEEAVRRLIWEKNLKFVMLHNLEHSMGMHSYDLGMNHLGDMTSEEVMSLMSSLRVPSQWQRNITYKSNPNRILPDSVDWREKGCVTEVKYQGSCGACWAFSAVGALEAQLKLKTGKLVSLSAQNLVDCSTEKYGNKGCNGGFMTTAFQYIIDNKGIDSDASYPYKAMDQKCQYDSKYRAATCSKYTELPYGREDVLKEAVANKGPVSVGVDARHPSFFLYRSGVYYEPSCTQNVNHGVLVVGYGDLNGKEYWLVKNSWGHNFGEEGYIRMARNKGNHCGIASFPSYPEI

| inhibition [1] | inhibition [2] | inhibition [3] | inhibition [4] [%] | IC50 (Cathepsin S) [nM] | Ki (Cathepsin S) [nM] | IC50 (Cathepsin K) [nM] | Ki (Cathepsin K) [nM] | IC50 (Procathepsin L) [nM] | Ki (Procathepsin L) [nM] | inhibition (Mus musculus [6]) | inhibition (Mus musculus [7]) | inhibition (Mus musculus [9]) | Structure (SMILES) | Activity [5] | Activity (MG-63) | Activity [8] |
| --- | --- | --- | --- | --- | --- | --- | --- | --- | --- | --- | --- | --- | --- | --- | --- | --- |
| inactive | Active | inactive | 19 to 30 |  |  |  |  |  |  |  |  |  | CC(C)(F)C[C@H](N[C@@H](c1ccc(-c2ccc(S(C)(=O)=O)cc2)cc1)C(F)(F)F)C(=O)NC1(C#N)CC1 |  |  |  |
| inactive | Active | inactive | 30 to 40 | 1020 | 735 | 15 | 7.21 | 2710 | 406 | inactive | inactive | inactive | CC(C)CC(C(=O)N(C)N(C)C#N)c1cccc(-c2ccc(S(C)(=O)=O)cc2)c1 (racemic) | Non-Toxic | Non-Toxic | Non-Toxic |
